According to ChEMBL document CHEMBL3616436, “Synthesis, cytotoxicity and antimicrobial activity of thiourea derivatives incorporating 3-(trifluoromethyl)phenyl moiety” (Eur J Med Chem, 2015):
≈ marks a conversion by molar mass, not a printed value. Calls of active or inactive are those of the source. No cut-off for these calls is given here.

Tests used:
[1] = target: T1, Topoisomerase IV (Staphylococcus aureus) (UniProt P0C1U9+P0C1S7); assay: Inhibition of decatenation activity of DNA topoisomerase 4 in Staphylococcus aureus ATCC 25923 using kDNA as substrate at 1 to 4 ug/ml after 1 hr using ethidium bromide staining by agarose gel electrophoresis; assay type: protein-complex assay
Outline: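 Kit-supplied S. aureus topoisomerase IV, 1 U, with 200 ng kDNA in the supplied assay buffer. Reactions ran 30 min at 37 °C with compound at 1, 4 or 32 µg/ml. They were stopped with STEB and extracted with chloroform/isoamyl alcohol (24:1). Products were run on 1% agarose in TAE for 1 h at 120 V and visualised with ethidium bromide under UV. Controls were no-enzyme, no-compound and ±DMSO.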

[2] = target: T1, Topoisomerase IV (Staphylococcus aureus); assay: Inhibition of decatenation activity of DNA topoisomerase 4 in Staphylococcus aureus ATCC 29213 using kDNA as substrate at 1 to 4 ug/ml […] using ethidium bromide staining by agarose gel electrophoresis; assay type: protein-complex assay
[3] = target: T1, Topoisomerase IV (Staphylococcus aureus); assay: Inhibition of decatenation activity of DNA topoisomerase 4 in hospital methicillin-resistant Staphylococcus aureus 53/05 using kDNA as substrate at 1 to 4 ug/ml after 1 hr using ethidium bromide staining by agarose gel electrophoresis; assay type: protein-complex assay
[4] = target: T1, Topoisomerase IV (Staphylococcus aureus); assay: Inhibition of decatenation activity of DNA topoisomerase 4 in hospital methicillin-resistant Staphylococcus aureus 57/05 using kDNA as substrate at 1 to 4 ug/ml after 1 hr using ethidium bromide staining by agarose gel electrophoresis; assay type: protein-complex assay
[5] = target: T1, Topoisomerase IV (Staphylococcus aureus); assay: Inhibition of decatenation activity of DNA topoisomerase 4 in hospital methicillin-resistant Staphylococcus aureus 79/05 using kDNA as substrate at 1 to 4 ug/ml after 1 hr using ethidium bromide staining by agarose gel electrophoresis; assay type: protein-complex assay
[6] = target: T1, Topoisomerase IV (Staphylococcus aureus); assay: Inhibition of decatenation activity of DNA topoisomerase 4 in hospital methicillin-resistant Staphylococcus aureus 80/05 using kDNA as substrate at 1 to 4 ug/ml after 1 hr using ethidium bromide staining by agarose gel electrophoresis; assay type: protein-complex assay
[7] = target: T1, Topoisomerase IV (Staphylococcus aureus); assay: Inhibition of decatenation activity of DNA topoisomerase 4 in hospital methicillin-resistant Staphylococcus aureus 573/11 using kDNA as substrate at 1 to 4 ug/ml after 1 hr using ethidium bromide staining by agarose gel electrophoresis; assay type: protein-complex assay
[8] = target: T2, DNA topoisomerase 4 (Staphylococcus epidermidis) (UniProt Q5HPI6+Q5HPI5); assay: Inhibition of decatenation activity of DNA topoisomerase 4 in hospital methicillin-resistant Staphylococcus epidermidis 23/04 using kDNA as substrate at 1 to 4 ug/ml after 1 hr using ethidium bromide staining by agarose gel electrophoresis; assay type: protein assay
[9] = target: T2, DNA topoisomerase 4 (Staphylococcus epidermidis); assay: Inhibition of decatenation activity of DNA topoisomerase 4 in hospital methicillin-resistant Staphylococcus epidermidis 63/04 using kDNA as substrate at 1 to 4 ug/ml after 1 hr using ethidium bromide staining by agarose gel electrophoresis; assay type: protein assay
[10] = tested on: Staphylococcus epidermidis; assay: Inhibition of biofilm formation in Staphylococcus epidermidis […]/[…] after 24 hrs using MTT staining by spectrophotometer analysis; assay type: functional, organism-based; details: 16/04, 24 h
[11] = tested on: Staphylococcus epidermidis; assay: Inhibition of biofilm formation in Staphylococcus epidermidis 23/04 after 24 hrs using MTT staining by spectrophotometer analysis; assay type: functional, organism-based; details: 23/04, 24 h
[12] = tested on: Staphylococcus epidermidis; assay: Inhibition of biofilm formation in Staphylococcus epidermidis ATCC 35984 at 4 ug/ml after 24 hrs using MTT staining by spectrophotometer analysis; assay type: functional; details: ATCC 35984, 24 h
Outline: (§1)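 Methicillin-resistant hospital isolates or ATCC strains of S. epidermidis were grown overnight in tryptone soy broth with 0.5% glucose. Inoculum of 10^7 CFU/mL was mixed 1:1 with compound in TSB-glucose and incubated 24 h at 37 °C. Non-adherent cells were washed off with PBS, and wells were stained with MTT (0.5% in PBS) for 2 h at 37 °C. Stain was solubilized in DMSO/glycine buffer and read at A554. Inhibition is relative to drug-free control; quadruplicates.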

[13] = tested on: Staphylococcus epidermidis; assay: Inhibition of biofilm formation in Staphylococcus epidermidis 23/04 at 4 ug/ml after 24 hrs using MTT staining by spectrophotometer analysis; assay type: functional; details: 23/04, 24 h
[14] = tested on: Staphylococcus epidermidis; assay: Inhibition of biofilm formation in Staphylococcus epidermidis 31/04 at 4 ug/ml after 24 hrs using MTT staining by spectrophotometer analysis; assay type: functional; details: 31/04, 24 h; outline: as §1
[15] = Antiviral activity against Bovine viral diarrhea virus 1-NADL ATCC VR-534 infected in MDBK cells assessed as protection against virus-induced cytopathogenicity after 3 to 4 days by MTT assay; assay type: functional, cell-based; details: Bovine viral diarrhea virus isolates and strains, ATCC VR-534, MDBK
Outline: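 Cells seeded in 96-well plates (BHK 5x10^4, MDBK 3x10^4 cells/well), grown overnight to confluence, infected at m.o.i. 0.01 (BHK for Reo-1, MDBK for BVDV); serial compound dilutions in maintenance medium with 0.5% inactivated FBS added after 1 h; viability by MTT after 3–4 days at 37°C; EC50 for 50% protection by linear regression.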

[16] = tested on: Staphylococcus aureus; assay: Antimicrobial activity against hospital methicillin-resistant Staphylococcus aureus 79/05 after 18 hrs by twofold serial microdilution method; assay type: functional; details: 79/05, 18 h
Outline: (§2)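 Twofold serial microdilution in Mueller-Hinton broth. Compound stock was made in DMSO and diluted in sterile water. Tested range was 0.125–512 µg/mL. Final inoculum was 10^5 CFU/mL. Plates were incubated 18 h at 35 °C. MIC is the lowest concentration preventing visible growth.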

[17] = tested on: Staphylococcus epidermidis; assay: Antimicrobial activity against hospital methicillin-resistant Staphylococcus epidermidis 76/04 after 18 hrs by twofold serial microdilution method; assay type: functional; details: 76/04, 18 h; outline: as §2
[18] = tested on: Staphylococcus epidermidis; assay: Ratio of ciprofloxacin MIC to compound MIC for hospital methicillin-resistant Staphylococcus epidermidis […]/[…] after 18 hrs by twofold serial microdilution method; assay type: functional, 16/04
[19] = target: T1, Topoisomerase IV (Staphylococcus aureus); assay: Inhibition of decatenation activity of DNA topoisomerase 4 in Staphylococcus aureus ATCC 6538 using kDNA as substrate at 32 ug/ml […] using ethidium bromide staining by agarose gel electrophoresis; assay type: protein-complex assay
[20] = target: T2, DNA topoisomerase 4 (Staphylococcus epidermidis); assay: Inhibition of decatenation activity of DNA topoisomerase 4 in Staphylococcus epidermidis ATCC 35984 using kDNA as substrate at 32 ug/ml after 1 hr using ethidium bromide staining by agarose gel electrophoresis; assay type: protein assay
[21] = target: T1, Topoisomerase IV (Staphylococcus aureus); assay: Inhibition of decatenation activity of DNA topoisomerase 4 in hospital methicillin-resistant Staphylococcus aureus 79/05 using kDNA as substrate at 32 ug/ml after 1 hr using ethidium bromide staining by agarose gel electrophoresis; assay type: protein-complex assay
[22] = target: T1, Topoisomerase IV (Staphylococcus aureus); assay: Inhibition of decatenation activity of DNA topoisomerase 4 in hospital methicillin-resistant Staphylococcus aureus 573/11 using kDNA as substrate at 32 ug/ml after 1 hr using ethidium bromide staining by agarose gel electrophoresis; assay type: protein-complex assay
[23] = target: T2, DNA topoisomerase 4 (Staphylococcus epidermidis); assay: Inhibition of decatenation activity of DNA topoisomerase 4 in hospital methicillin-resistant Staphylococcus epidermidis 31/04 using kDNA as substrate at 32 ug/ml after 1 hr using ethidium bromide staining by agarose gel electrophoresis; assay type: protein assay
[24] = target: T2, DNA topoisomerase 4 (Staphylococcus epidermidis); details: 16/04, at 1 to 4 µg/mL
[25] = target: T2, DNA topoisomerase 4 (Staphylococcus epidermidis); details: 16/04, at 32 µg/mL

T2 sequence (Q5HPI5 whole entry, looked up): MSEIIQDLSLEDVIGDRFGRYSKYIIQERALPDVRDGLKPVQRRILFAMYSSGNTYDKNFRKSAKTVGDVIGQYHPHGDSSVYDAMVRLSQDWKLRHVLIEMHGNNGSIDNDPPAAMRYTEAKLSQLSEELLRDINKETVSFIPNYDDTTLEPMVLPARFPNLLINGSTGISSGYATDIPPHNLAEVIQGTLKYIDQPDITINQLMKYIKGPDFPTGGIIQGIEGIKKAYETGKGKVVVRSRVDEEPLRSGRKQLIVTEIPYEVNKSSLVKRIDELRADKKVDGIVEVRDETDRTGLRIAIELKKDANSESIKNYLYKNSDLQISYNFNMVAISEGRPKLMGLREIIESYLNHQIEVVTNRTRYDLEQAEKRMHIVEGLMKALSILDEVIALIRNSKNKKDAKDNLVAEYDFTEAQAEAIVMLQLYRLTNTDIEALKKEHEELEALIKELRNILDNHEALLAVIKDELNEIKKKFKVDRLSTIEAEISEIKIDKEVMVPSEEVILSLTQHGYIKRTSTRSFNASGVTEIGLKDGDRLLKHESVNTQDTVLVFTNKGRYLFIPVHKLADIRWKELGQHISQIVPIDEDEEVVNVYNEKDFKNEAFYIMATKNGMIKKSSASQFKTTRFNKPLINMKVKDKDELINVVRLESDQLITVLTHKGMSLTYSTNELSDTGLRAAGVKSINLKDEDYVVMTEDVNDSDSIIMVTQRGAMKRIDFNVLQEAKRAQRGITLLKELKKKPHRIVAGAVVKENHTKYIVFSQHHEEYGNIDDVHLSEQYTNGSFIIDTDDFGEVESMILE
T2 sequence (Q5HPI6 whole entry, looked up): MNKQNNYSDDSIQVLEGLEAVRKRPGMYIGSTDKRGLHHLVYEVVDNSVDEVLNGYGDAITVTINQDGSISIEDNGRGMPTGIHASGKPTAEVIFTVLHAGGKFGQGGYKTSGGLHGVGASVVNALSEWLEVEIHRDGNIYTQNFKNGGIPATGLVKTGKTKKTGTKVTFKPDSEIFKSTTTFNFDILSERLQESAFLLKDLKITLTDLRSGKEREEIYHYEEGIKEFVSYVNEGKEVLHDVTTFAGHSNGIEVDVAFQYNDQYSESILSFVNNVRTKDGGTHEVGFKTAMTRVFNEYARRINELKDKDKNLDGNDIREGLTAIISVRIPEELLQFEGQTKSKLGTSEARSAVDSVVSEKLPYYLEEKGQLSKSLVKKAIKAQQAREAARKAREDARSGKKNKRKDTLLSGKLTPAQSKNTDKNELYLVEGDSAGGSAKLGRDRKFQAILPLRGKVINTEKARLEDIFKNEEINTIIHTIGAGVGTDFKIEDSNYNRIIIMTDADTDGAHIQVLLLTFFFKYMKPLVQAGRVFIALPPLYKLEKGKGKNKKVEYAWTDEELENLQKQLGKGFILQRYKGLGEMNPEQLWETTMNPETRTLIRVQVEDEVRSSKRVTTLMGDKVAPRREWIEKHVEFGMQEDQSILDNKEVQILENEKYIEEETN

| SMILES | inhibition [1] | inhibition [2] | inhibition [3] | inhibition [4] | inhibition [5] | inhibition [6] | inhibition [7] | inhibition [8] | inhibition [9] | IC50 [10] [µg/mL] | IC50 [11] [µg/mL] | inhibition at 4 µg/mL [12] [%] | inhibition at 4 µg/mL [13] [%] | inhibition at 4 µg/mL [14] [%] | EC50 [15] [µM] | MIC [16] [µg/mL] | MIC [17] [µg/mL] | Ratio [18] | inhibition [19] | inhibition [20] | also measured |
| --- | --- | --- | --- | --- | --- | --- | --- | --- | --- | --- | --- | --- | --- | --- | --- | --- | --- | --- | --- | --- | --- |
| FC(F)(F)c1cccc(NC(=S)Nc2cccc(Br)c2)c1 | Active | Active | Active | Active | Active | Active | Active | Active | Active | 3.91 (≈ 10.4 µM) | 3.13 (≈ 8.34 µM) | 46.8 | 71.6 | 70.1 | > 10 | 0.5 (≈ 1.33 µM) | 1 (≈ 2.67 µM) | 128 | Active | Active | inhibition [21]: Active; inhibition [22]: Active; inhibition [23]: Active; inhibition [24]: Active; inhibition [25]: Active |
| FC(F)(F)c1cccc(NC(S)=NCc2ccccc2)c1 |  |  |  |  |  |  |  |  |  |  |  |  |  |  | > 40 | 16 (≈ 51.6 µM) | 8 (≈ 25.8 µM) | 128 |  |  |  |
| O=C(O)c1cn(C2CC2)c2cc(N3CCNCC3)c(F)cc2c1=O [CIPROFLOXACIN] | Active | Active | Active | Active | Active | Active | Active | Active | Active | 6.81 (≈ 20.6 µM) | 42.8 (≈ 129 µM) | 45.4 | 5.71 | 18.7 |  | 64 (≈ 193 µM) | 0.125 (≈ 0.377 µM) |  | Active | Active | inhibition [21]: Active; inhibition [22]: Active; inhibition [23]: Active; inhibition [24]: Active; inhibition [25]: Active |
| FC(F)(F)c1cccc(NC(=S)NCCc2ccccc2)c1 |  |  |  |  |  |  |  |  |  |  |  |  |  |  | > 48 | 16 (≈ 49.3 µM) | 8 (≈ 24.7 µM) | 128 |  |  |  |
